From ChEMBL document CHEMBL3046679, “Design, synthesis, and biological activities of arylmethylamine substituted chlorotriazine and methylthiotriazine compounds” (J Agric Food Chem, 2011)
The source made the active and inactive calls. The rule behind the calls is not given here.

Tests used:
[1] = tested on: Lolium perenne; test: Herbicidal activity against Lolium perenne (perennial ryegrass) assessed as growth inhibition at 1 kg/ha preemergence treatment by glasshouse test; assay type: functional; details: pre-emergence, read-out: GI
Summary of the method: (§1)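 Glasshouse screen with pre- or postemergence application at 1.0 kg/ha. Result given as percent inhibition of plant growth; norflurazon and glyphosate used as controls.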

[2] = tested on: Pythium dissimile; test: Fungicidal activity against Pythium dissimile assessed as inhibition of mycelia growth at 2 ppm; assay type: functional, organism-based
Summary of the method: (§2)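 Mycelial growth test in 96-well plates: compound incorporated into artificial growth medium at 2 ppm, two replicates per rate. Each well scored 99 for complete, 55 for partial or 0 for no inhibition. Values are the mean across replicates; azoxystrobin and prochloraz used as positive controls.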

[3] = tested on: Echinochloa crus-galli; test: Herbicidal activity against Echinochloa crus-galli (barnyard grass) at 1.5 kg/ha postemergence treatment measured after 10 days by glasshouse test; assay type: functional; details: post-emergence, 240 h
Summary of the method: (§3)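 Glasshouse pre/postemergence test, each treatment in triplicate. Above-ground fresh weight measured 10 days after treatment. Result expressed as percent inhibition versus control, from 0 (no control) to 100 (complete control); glyphosate used as positive control.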

[4] = tested on: Phytophthora infestans; test: Fungicidal activity against Phytophthora infestans assessed as inhibition of mycelia growth at 200 ppm; assay type: functional, organism-based
[5] = tested on: Heliothis virescens; test: Insecticidal activity against Lepidoptera Heliothis virescens (tobacco budworm) assessed as mortality at 1000 ppm by leaf-disk assay; assay type: functional, organism-based
Summary of the method: (§4)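 Leaf-disk assay at 1000 ppm, three replicates. Plates kept 5–9 days in controlled-environment cabinets. Mortality judged against untreated wells: 99 for significant mortality, 0 otherwise. Values are the mean of three; thiamethoxam and indoxacarb used as positive controls.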

[6] = tested on: Arabidopsis thaliana; test: Herbicidal activity against Arabidopsis thaliana assessed as growth inhibition at 10 ppm by 96-well plate test; assay type: functional; details: read-out: GI
Summary of the method: (§5)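 96-well plate herbicide screen: Arabidopsis thaliana at 10 ppm and Poa annua at 32 ppm, two replicates. Plates incubated seven days in a controlled-environment cabinet. Each replicate scored 0 (no visible effect) or 99 (herbicidal effect); values are the mean of the two. Atrazine used as reference.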

[7] = tested on: Digitaria sanguinalis; test: Herbicidal activity against Digitaria sanguinalis (hairy crabgrass) assessed as growth inhibition at 1 kg/ha postemergence treatment by glasshouse test; assay type: functional; details: post-emergence, read-out: GI; summary of the method: as §1
[8] = tested on: Digitaria sanguinalis; test: Herbicidal activity against Digitaria sanguinalis (hairy crabgrass) assessed as growth inhibition at 1 kg/ha preemergence treatment by glasshouse test; assay type: functional; details: pre-emergence, read-out: GI; summary of the method: as §1
[9] = tested on: Poa annua; test: Herbicidal activity against Poa annua assessed as growth inhibition at 32 ppm by 96-well plate test; assay type: functional; details: read-out: GI; summary of the method: as §5
[10] = tested on: Lolium perenne; test: Herbicidal activity against Lolium perenne (perennial ryegrass) assessed as growth inhibition at 1 kg/ha postemergence treatment by glasshouse test; assay type: functional; details: post-emergence, read-out: GI; summary of the method: as §1
[11] = tested on: Botrytis cinerea; test: Fungicidal activity against Botryotinia fuckeliana assessed as inhibition of mycelia growth at 2 ppm; assay type: functional, organism-based; summary of the method: as §2
[12] = tested on: Amaranthus retroflexus; test: Herbicidal activity against Amaranthus retroflexus assessed as growth inhibition at 1 kg/ha preemergence treatment by glasshouse test; assay type: functional; details: pre-emergence, read-out: GI; summary of the method: as §1
[13] = tested on: Brassica napus; test: Herbicidal activity against Brassica napus (oilseed rape) at 1.5 kg/ha preemergence treatment measured after 10 days by glasshouse test; assay type: functional; details: pre-emergence, 240 h; summary of the method: as §3
[14] = tested on: Stellaria media; test: Herbicidal activity against Stellaria media assessed as growth inhibition at 1 kg/ha preemergence treatment by glasshouse test; assay type: functional; details: pre-emergence, read-out: GI; summary of the method: as §1
[15] = tested on: Brassica napus; test: Herbicidal activity against Brassica napus (oilseed rape) at 1.5 kg/ha postemergence treatment measured after 10 days by glasshouse test; assay type: functional; details: post-emergence, 240 h; summary of the method: as §3
[16] = tested on: Echinochloa crus-galli; test: Herbicidal activity against Echinochloa crus-galli (barnyard grass) at 1.5 kg/ha preemergence treatment measured after 10 days by glasshouse test; assay type: functional; details: pre-emergence, 240 h; summary of the method: as §3
[17] = tested on: Alternaria solani; test: Fungicidal activity against Alternaria solani assessed as inhibition of mycelia growth at 2 ppm; assay type: functional, organism-based; summary of the method: as §2
[18] = tested on: Amaranthus retroflexus; test: Herbicidal activity against Amaranthus retroflexus assessed as growth inhibition at 1 kg/ha postemergence treatment by glasshouse test; assay type: functional; details: post-emergence, read-out: GI; summary of the method: as §1
[19] = tested on: Fusarium graminearum; test: Fungicidal activity against Fusarium graminearum assessed as inhibition of mycelia growth at 2 ppm; assay type: functional, organism-based; summary of the method: as §2
[20] = tested on: Stellaria media; test: Herbicidal activity against Stellaria media assessed as growth inhibition at 1 kg/ha postemergence treatment by glasshouse test; assay type: functional; details: post-emergence, read-out: GI; summary of the method: as §1
[21] = tested on: Zymoseptoria tritici; test: Fungicidal activity against Zymoseptoria tritici assessed as inhibition of mycelia growth at 100 ppm; assay type: functional, organism-based
[22] = tested on: Aphididae; test: Insecticidal activity against Aphididae (aphids) assessed as mortality at 1000 ppm by leaf-disk assay; assay type: functional, organism-based; summary of the method: as §4
[23] = tested on: Uromyces viciae-fabae; test: Fungicidal activity against Uromyces viciae-fabae assessed as inhibition of mycelia growth at 100 ppm; assay type: functional, organism-based
Summary of the method: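 Leaf-piece assay on bean at 100 ppm, with compound applied before spore inoculation and two replicates. Each well scored 99 for complete inhibition, 55 for partial and 0 for none; value is the mean score across replicates.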

Structure (SMILES) | inhibition of growth at 1000 g/ha [1] | inhibition [2] | inhibition at 1500 g/ha [3] | inhibition [4] | mortality [5] | inhibition of growth at 10 ppm [6] | inhibition of growth at 1000 g/ha [7] | inhibition of growth at 1000 g/ha [8] | inhibition of growth at 32 ppm [9] | inhibition of growth at 1000 g/ha [10] | inhibition [11] | inhibition of growth at 1000 g/ha [12] | inhibition at 1500 g/ha [13] | inhibition of growth at 1000 g/ha [14] | inhibition at 1500 g/ha [15] | inhibition at 1500 g/ha [16] | inhibition [17] | inhibition of growth at 1000 g/ha [18] | inhibition [19] | inhibition of growth at 1000 g/ha [20] | other results
CCNc1nc(Cl)nc(NC(C)C)n1 [ATRAZINE] | 80% | inactive | 100% | inactive | inactive | 99% | 70% | 0% | 0% | 100% | inactive | 100% | 100% | 90% | 100% | 100% | inactive | 100% | inactive | 100% | 
CSc1nc(NCc2ccc(Cl)nc2)nc(NC(C)C)n1 | 10% | inactive | 88.6% | inactive | inactive | 99% | 90% | 0% | 0% | 50% | Active | 100% | 100% | 90% | 100% | 88.6% | inactive | 70% | inactive | 100% | inhibition [21]: inactive
O=C(O)CNCP(=O)(O)O [GLYPHOSATE] | 0% |  |  |  |  |  | 90% | 0% |  | 80% |  | 90% |  | 0% |  |  |  | 90% |  | 80% | 
CC(C)Nc1nc(Cl)nc(NCC2CCCO2)n1 (centres undefined) |  |  | 41.3% |  |  |  |  |  |  |  |  |  | 100% |  | 100% | 46.4% |  |  |  |  | 
CSc1nc(NCc2ccc(F)cc2)nc(NC(C)C)n1 | 50% | inactive | 100% | inactive | inactive | 99% | 80% | 0% | 0% | 80% | inactive | 100% | 100% | 90% | 100% | 21.4% |  | 100% | inactive | 100% | mortality [22]: inactive; inhibition [21]: inactive
CC(C)Nc1nc(Cl)nc(NCc2cnc(Br)s2)n1 |  | inactive | 10.4% | inactive | inactive |  |  |  |  |  | inactive |  | 5.2% |  | 10% | 11.3% | inactive |  | inactive |  | mortality [22]: inactive; inhibition [21]: inactive; inhibition [23]: inactive
CSc1nc(NCc2cnc(Br)s2)nc(NC(C)C)n1 |  |  | 92% |  |  |  |  |  |  |  |  |  | 87.1% |  | 100% | 74.6% |  |  |  |  | 
CC(C)Nc1nc(Cl)nc(NCc2cc(-c3ccccc3)no2)n1 |  | inactive | 17.7% | inactive | Active |  |  |  |  |  |  |  | 20.1% |  | 42.4% | 4.3% | inactive |  | inactive |  | mortality [22]: inactive
CCNc1nc(NC(C)C)nc(SC)n1 [AMETRYNE] | 90% | inactive | 100% | inactive | inactive | 99% | 100% | 90% | 0% | 100% |  | 100% | 100% | 90% | 100% | 100% | inactive | 100% | inactive | 100% | mortality [22]: inactive; inhibition [21]: inactive
CNc1cnn(-c2cccc(C(F)(F)F)c2)c(=O)c1Cl [NORFLURAZONE] |  |  |  |  |  | 99% |  |  | 99% |  |  |  |  |  |  |  |  |  |  |  | 
